Bioassay records from PubChem BioAssay.
This is a sample that favours compounds with a hit; in the whole collection about 1.2% have one here.
Diaphorase inh = counter-screen for diaphorase-based assays: diaphorase inhibitors and chemical oxidizers; diaphorase resazurin-to-resorufin fluorescence, NADH, 16 min; bacterial (C. kluyveri) enzyme, not human; inhibition, % at 20 µM; 190,000 compounds, 0.69% hits;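 active means primary screen inhibition at 20 µM above a set limit, cut at about 50% in these data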;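 further: plate controls were DMSO with full reaction for no effect and wells lacking NADH for full effect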
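Detection: fluorescence of resorufin formed from resazurin, Ex 544/Em 590 nm; test system: Clostridium kluyveri diaphorase enzyme; amount: 0.14 U/mL diaphorase, enzyme working solution; times: 16-min room-temperature incubation before reading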
HKDC1 inh = HKDC1 (human) hexokinase inhibition; Q2TB90; recombinant HKDC1, G6PDH/diaphorase resazurin coupled fluorescence; inhibition, % at 20 µM; 340,000 compounds, 0.16% hits; AID 493160;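 active means inhibition above about 35% when tested at 20 µM, limit read from the data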;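 further: plate controls were DMSO wells with enzyme for no effect and DMSO wells lacking enzyme for full effect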
Target sequence (Q2TB90 whole entry, looked up): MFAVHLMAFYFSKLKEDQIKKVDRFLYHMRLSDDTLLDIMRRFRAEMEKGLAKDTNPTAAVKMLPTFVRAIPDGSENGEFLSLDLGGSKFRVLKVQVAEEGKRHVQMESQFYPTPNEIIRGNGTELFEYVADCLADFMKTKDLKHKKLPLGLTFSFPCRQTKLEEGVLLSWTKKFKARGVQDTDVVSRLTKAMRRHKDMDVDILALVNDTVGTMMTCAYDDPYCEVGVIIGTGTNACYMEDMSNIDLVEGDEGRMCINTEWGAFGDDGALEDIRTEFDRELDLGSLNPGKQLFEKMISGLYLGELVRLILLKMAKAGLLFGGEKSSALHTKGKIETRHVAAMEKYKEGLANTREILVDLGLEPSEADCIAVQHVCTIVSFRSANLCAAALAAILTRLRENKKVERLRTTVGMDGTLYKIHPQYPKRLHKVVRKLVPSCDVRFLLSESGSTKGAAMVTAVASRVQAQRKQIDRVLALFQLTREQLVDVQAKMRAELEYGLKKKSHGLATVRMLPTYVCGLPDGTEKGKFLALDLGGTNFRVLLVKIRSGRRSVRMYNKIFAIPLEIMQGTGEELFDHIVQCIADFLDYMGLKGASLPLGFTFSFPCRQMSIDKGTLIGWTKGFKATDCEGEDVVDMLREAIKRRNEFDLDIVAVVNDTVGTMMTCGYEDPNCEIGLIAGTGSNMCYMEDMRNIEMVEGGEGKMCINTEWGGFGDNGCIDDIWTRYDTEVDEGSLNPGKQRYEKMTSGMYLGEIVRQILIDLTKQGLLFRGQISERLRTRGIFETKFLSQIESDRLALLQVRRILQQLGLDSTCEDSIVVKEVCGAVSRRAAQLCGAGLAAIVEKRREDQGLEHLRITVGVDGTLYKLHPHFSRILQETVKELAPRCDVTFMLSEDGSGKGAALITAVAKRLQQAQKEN
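Assay system: in-house recombinant HK5 (HKDC1) enzyme. Input: HKDC1 at 5 µg/mL. Medium: Tris pH 8.0 buffer with MgCl2, Tween-20, BSA, BME. Dosing: single 20 µM dose. Schedule: 90 min reaction incubation at room temperature, dark. Signal: resazurin-to-resorufin fluorescence via G6PDH and diaphorase coupling, 525/613 nm. Controls: DMSO-enzyme wells negative, buffer-substituted wells positive.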
G6PDH CS = L. mesenteroides G6PDH inhibition counter-screen; Purified L. mesenteroides G6PDH, diaphorase/resazurin coupled fluorescence, 45 min; inhibition, % at 5 µM; 200,000 compounds, 0.12% hits; in the data active means inhibition above about 50%
PfGluPho inh = PfG6PD (Plasmodium falciparum) enzyme inhibition | inhibition, % at 20 µM | 350,000 compounds, 0.78% hits | PfGluPho enzyme, NADPH resazurin-diaphorase fluorescence;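 active means inhibition reaching at least a set limit at 20 µM in the primary screen, cut at about 59% in these data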;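 further: 0% = DMSO wells with substrate and 100% = DMSO wells lacking glucose-6-phosphate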
HKDC1 act conf2 = confirmation of human HKDC1 activators | shares compounds with HKDC1 inh | recombinant HKDC1, G6PDH/diaphorase resazurin fluorescence; active compounds read low | inhibition, % at 20 µM | 740 compounds, 14% hits;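 active means inhibition at or below a set negative limit, negative inhibition meaning the enzyme was activated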
PfGluPho conf = confirmation of Plasmodium falciparum G6PD inhibitors; shares compounds with PfGluPho inh; recombinant PfGluPho, NADPH-diaphorase-resazurin fluorescence; inhibition, % at 20 µM; 2,400 compounds, 34% hits; AID 504753;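 active means inhibition of at least 50% at 20 µM in any single replicate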;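 further: 0% = DMSO with substrate and 100% = DMSO lacking glucose-6-phosphate substrate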
Diaph ctr 10uM = counter-screen for P. falciparum G6PD inhibitors: diaphorase inhibitors, oxidizers | shares compounds with PfGluPho inh | 820 compounds, 39% hits | inhibition, % at 20 µM | diaphorase-coupled resazurin reduction, fluorescence, NADPH 10 uM | AID 504862;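 active means average inhibition reaching 50% or more with the compound at 20 µM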;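 further: resorufin red fluorescence formed as diaphorase reduces resazurin using NADPH; 0% = DMSO with enzyme and 100% = DMSO without enzyme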
Diaphorase 30uM = counter-screen for P. falciparum G6PD inhibitors: diaphorase inhibitors, oxidizers; Diaphorase/resazurin coupled assay, resorufin fluorescence, 30 uM NADPH; shares compounds with PfGluPho inh; 820 compounds, 29% hits; inhibition, % at 20 µM;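 active means inhibition averaging 50% or more, tested at 20 µM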;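 further: 0% = DMSO with enzyme and 100% = DMSO wells lacking diaphorase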
* hit, by the source's call.

For CCSc1nnc(NC(=O)c2ccc3c(c2)OCO3)s1 the results were Diaphorase inh 6, HKDC1 inh -1, G6PDH CS -18, PfGluPho inh 85*, PfGluPho conf 74*, Diaph ctr 10uM 68* and Diaphorase 30uM 68*.
Cc1nc2c(O)c3c(c(O)c2nc1C)C1C=CC3CC1 was read as HKDC1 inh 82*, PfGluPho inh 123*, HKDC1 act conf2 90, PfGluPho conf 102*, Diaph ctr 10uM 95* and Diaphorase 30uM 89*.
For C=CCN1C=C2C(=O)C(C)(OC(=O)CCC(=O)OC)C(=O)C(Br)=C2C=C1c1ccc(OC)cc1 (centres undefined) the results were HKDC1 inh 36*, PfGluPho inh 86*, HKDC1 act conf2 57, PfGluPho conf 55*, Diaph ctr 10uM 40 and Diaphorase 30uM 36.
`CC(=NNC(=S)N1CC2CCC(CC2)C1)c1cnccn1` gave HKDC1 inh -47, PfGluPho inh 33 and HKDC1 act conf2 -31.
`COc1ccc(-c2[nH]nc3c2C(c2ccsc2)C(C#N)=C(N)O3)cc1` (centres undefined) gave Diaphorase inh 26, HKDC1 inh -3, G6PDH CS 4 and PfGluPho inh 1.
O=C(NCc1cnn(-c2ccccc2)c1)C1CCC(=O)N(C2CC2)C1 (centres undefined) was read as HKDC1 inh 6 and PfGluPho inh 1.
Screening CCCC(=O)N1CCN(c2ccc(NC(=O)c3cccs3)cc2Cl)CC1 returned HKDC1 inh -6, G6PDH CS 12 and PfGluPho inh 6.
Screening COc1ccc(OC)c(NC(=O)c2nc3ccccc3s2)c1 returned Diaphorase inh 6, HKDC1 inh -5, G6PDH CS 0 and PfGluPho inh -3.
`Cc1ccc(S(=O)(=O)/N=C2\C=C(Nc3cccc(C(=O)O)c3)C(=O)c3ccccc32)c(C)c1` gave HKDC1 inh 39*, PfGluPho inh 70*, HKDC1 act conf2 58 and PfGluPho conf 39.
CC1CN(S(=O)(=O)c2cccc(C(=O)NCC(c3cccs3)N3CCOCC3)c2)CC(C)O1 (centres undefined) was read as HKDC1 inh 1 and PfGluPho inh -5.
[O-][N+](=Cc1ccccc1)c1ccc(Cl)cc1 was read as HKDC1 inh 1, PfGluPho inh 87*, PfGluPho conf 92*, Diaph ctr 10uM 62* and Diaphorase 30uM 30.
Cc1nc(C)c(C(=O)OCC(=O)NCc2ccccc2Cl)s1 was read as HKDC1 inh 2 and PfGluPho inh -8.
`CCCCC1CCC(C(=O)N(CCC(C)C)c2c(N)n(CCCC)c(=O)[nH]c2=O)CC1` (centres undefined) gave PfGluPho inh -20.
C=CC(=O)N1C/C(=C/c2ccc(Cl)cc2)C(=O)/C(=C\c2ccc(Cl)cc2)C1 was read as HKDC1 inh 45*, PfGluPho inh 76*, HKDC1 act conf2 10 and PfGluPho conf 26.
`COc1ccccc1NS(=O)(=O)c1cc(NC(=O)Nc2ccccc2)ccc1N1CCCCC1` gave Diaphorase inh 23, HKDC1 inh -8, G6PDH CS 0 and PfGluPho inh 11.
For Cc1ccc(S(=O)(=O)N2CCCCC2)cc1C(=O)N1C(C)CCCC1C (centres undefined) the results were HKDC1 inh -3 and PfGluPho inh -8.
Cc1ccc(/C=C/S(=O)(=O)NCC(=O)OCC(=O)Nc2c(F)cccc2F)cc1 was read as HKDC1 inh -3 and PfGluPho inh -8.
Nc1nonc1-n1nnc(C(=O)N/N=C/c2cccc(Cl)c2)c1-c1ccc2c(c1)OCO2 was read as HKDC1 inh 0, PfGluPho inh 119*, PfGluPho conf 99*, Diaph ctr 10uM 87* and Diaphorase 30uM 66*.
For CCc1ccc(S(=O)(=O)Nc2cc(SCC(=O)O)c(O)c3ccccc23)cc1 the results were Diaphorase inh 25, HKDC1 inh 54*, G6PDH CS 48, PfGluPho inh 89*, HKDC1 act conf2 26, PfGluPho conf 81*, Diaph ctr 10uM 34 and Diaphorase 30uM 21.
For C[C@@H]1ON(C)[C@H]2C[C@H]3c4[nH]c5ccc(-c6ccc7c(c6)OCO7)cc5c4CCN3C(=O)[C@@H]12 the results were PfGluPho inh 76* and PfGluPho conf 44.
Screening COc1ccc(N2C3=C(CC4=C2CCCC4=O)C(=O)CCC3)cc1 returned Diaphorase inh 64*, HKDC1 inh 33, G6PDH CS 29, PfGluPho inh 97*, HKDC1 act conf2 47 and PfGluPho conf 19.
Screening CCc1ccc(S(=O)(=O)/N=C2\C=C(Nc3ccc(C(=O)O)cc3)C(=O)c3ccccc32)cc1 returned HKDC1 inh 54*, PfGluPho inh 65*, HKDC1 act conf2 60 and PfGluPho conf 31.
Screening NS(=O)(=O)c1ccc(NC(=O)COC(=O)CC2Sc3ccccc3NC2=O)cc1 (centres undefined) returned HKDC1 inh -2 and PfGluPho inh -3.
`Clc1ccc(N=c2ssnc2Cl)nc1` gave HKDC1 inh -194, G6PDH CS 14, PfGluPho inh 87*, HKDC1 act conf2 -80*, PfGluPho conf 52*, Diaph ctr 10uM -22 and Diaphorase 30uM -18.
Cc1ccc2nc(-c3ccc(NC(=S)NC(=O)C(C)C)cc3)sc2c1 was read as Diaphorase inh 12, HKDC1 inh 3, G6PDH CS 5 and PfGluPho inh -1.
`O=[N+]([O-])c1ccc(-[n+]2ccc3ccccc3c2)c([N+](=O)[O-])c1` gave HKDC1 inh 25, PfGluPho inh 94*, PfGluPho conf 67*, Diaph ctr 10uM 38 and Diaphorase 30uM 50.
`CCn1cc(/C=C(\NC(=O)c2ccc(OC)c(OC)c2)C(=O)NCCCN2CCOCC2)c2ccccc21` gave HKDC1 inh 2 and PfGluPho inh -1.
`O=C(CCl)N1CCN2C(=O)c3ccccc3C12c1ccc(Cl)cc1` (centres undefined) gave Diaphorase inh 5, HKDC1 inh 32, G6PDH CS 2, PfGluPho inh 17 and HKDC1 act conf2 8.
C=CCNC(=O)CN1C(=O)CSc2ccc(S(=O)(=O)N3CCOCC3)cc21 was read as PfGluPho inh 9.
COc1ccc(/C=C(\C#N)C(=O)Nc2cc(S(=O)(=O)N3CCOCC3)ccc2N2CCCC2)cc1 was read as Diaphorase inh 22, HKDC1 inh -10, G6PDH CS -2, PfGluPho inh 64* and PfGluPho conf 36.
For COC(=O)CCC(=O)OC1(C)C(=O)C2=CN(c3ccc(OC)cc3)C(c3ccc(OC)cc3)=CC2=C(Br)C1=O (centres undefined) the results were HKDC1 inh 35, PfGluPho inh 71*, HKDC1 act conf2 8, PfGluPho conf 48*, Diaph ctr 10uM 31 and Diaphorase 30uM 24.
Cc1c(Cl)cccc1N=C1NC(=O)CS1 was read as PfGluPho inh 66* and PfGluPho conf 43.
